Here are results for 4 compounds from ChEMBL document CHEMBL1817648, “Synthesis and in vitro antibacterial activity of a series of novel gatifloxacin derivatives” (Eur J Med Chem, 2011).

The test system of data set [1] is Enterococcus faecalis. As to the kind of experiment: Antibacterial activity against Enterococcus faecalis 08-10 after 18 to 24 hrs by NCCLS M100-S11 two fold serial dilution method. The format is functional.
Data set [2] is described as follows: Cytotoxicity against african green monkey Vero cells after 72 hrs by MTT assay. The conditions noted are these: chlorocebus sabaeus. The format is cell-based. In short, it runs like this:
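Vero cells were kept in Minimum Essential Medium with Earle's salts plus 10% fetal bovine serum at 37 °C under 5% CO₂. Cells were seeded at 1 × 10⁴ per well and allowed to recover 24 h. Medium was then replaced with assay medium containing compound or no drug, and cells were exposed for 72 h. CC₅₀ is the 50% cellular cytotoxic concentration.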

In data set [3] the test system is Enterococcus faecalis. As to the kind of experiment: Antibacterial activity against Enterococcus faecalis 08-12 after 18 to 24 hrs by NCCLS M100-S11 two fold serial dilution method. The format is functional.
Data set [4] concerns Staphylococcus epidermidis. The experiment in a line: Antibacterial activity against methicillin-resistant Staphylococcus epidermidis 09-4 after 18 to 24 hrs by NCCLS M100-S11 two fold serial dilution method. The format is functional. In short, it runs like this: (§1)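 Two-fold serial dilution in agar medium. MIC read as the lowest concentration giving complete inhibition of bacterial growth after incubation at 35 °C for 18–24 h.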

In data set [5] the test system is Escherichia coli. The experiment in a line: Antibacterial activity against Escherichia coli 08-22 after 18 to 24 hrs by NCCLS M100-S11 two fold serial dilution method. The format is functional.
Data set [6] has as its system Klebsiella pneumoniae. The experiment in a line: Antibacterial activity against Klebsiella pneumoniae 09-23 after 18 to 24 hrs by NCCLS M100-S11 two fold serial dilution method. The format is functional.
For data set [7], the system named is Staphylococcus epidermidis. As to the kind of experiment: Antibacterial activity against methicillin-sensitive Staphylococcus epidermidis 09-3 after 18 to 24 hrs by NCCLS M100-S11 two fold serial dilution method. The format is functional. In short, it runs like this: as §1
For data set [8], the system named is Pseudomonas aeruginosa. The experiment in a line: Antibacterial activity against Pseudomonas aeruginosa ATCC 27853 after 18 to 24 hrs by NCCLS M100-S11 two fold serial dilution method. The format is functional.
Data set [9] has as its system Staphylococcus epidermidis. As to the kind of experiment: Antibacterial activity against methicillin-sensitive Staphylococcus epidermidis 09-6 after 18 to 24 hrs by NCCLS M100-S11 two fold serial dilution method. The format is functional. In short, it runs like this:
as §1

Data set [10] concerns Staphylococcus aureus. The experiment in a line: Antibacterial activity against methicillin-resistant Staphylococcus aureus 08-1 after 18 to 24 hrs by NCCLS M100-S11 two fold serial dilution method. The format is functional. In short, it runs like this:
as §1

For data set [11], the system named is Klebsiella pneumoniae. As to the kind of experiment: Antibacterial activity against Klebsiella pneumoniae 09-22 after 18 to 24 hrs by NCCLS M100-S11 two fold serial dilution method. The format is functional.
For data set [12], the system named is Staphylococcus aureus. The experiment in a line: Antibacterial activity against methicillin-sensitive Staphylococcus aureus 08-1 after 18 to 24 hrs by NCCLS M100-S11 two fold serial dilution method. The format is functional.
The test system of data set [13] is Staphylococcus aureus. As to the kind of experiment: Antibacterial activity against Staphylococcus aureus ATCC 25923 after 18 to 24 hrs by NCCLS M100-S11 two fold serial dilution method. The format is functional. The following applies: ATCC25923.
For data set [14], the system named is Streptococcus pneumoniae. The experiment in a line: Antibacterial activity against Streptococcus pneumoniae 08-4 after 18 to 24 hrs by NCCLS M100-S11 two fold serial dilution method. The format is functional.
Data set [15] has as its system Streptococcus pneumoniae. The experiment in a line: Antibacterial activity against Streptococcus pneumoniae 08-2 after 18 to 24 hrs by NCCLS M100-S11 two fold serial dilution method. The format is functional.
Data set [16] has as its system Pseudomonas aeruginosa. As to the kind of experiment: Antibacterial activity against Pseudomonas aeruginosa 09-32 after 18 to 24 hrs by NCCLS M100-S11 two fold serial dilution method. The format is functional.
Data set [17] has as its system Enterococcus faecium. The experiment in a line: Antibacterial activity against Enterococcus faecium 08-2 after 18 to 24 hrs by NCCLS M100-S11 two fold serial dilution method. The format is functional.
Data set [18] concerns Pseudomonas aeruginosa. The experiment in a line: Antibacterial activity against Pseudomonas aeruginosa 09-34 after 18 to 24 hrs by NCCLS M100-S11 two fold serial dilution method. The format is functional.
Data set [19] deals with Escherichia coli. The experiment in a line: Antibacterial activity against Escherichia coli ATCC 25922 after 18 to 24 hrs by NCCLS M100-S11 two fold serial dilution method. The conditions noted are these: ATCC25922. The format is functional.
Data set [20] has as its system Enterococcus faecium. As to the kind of experiment: Antibacterial activity against Enterococcus faecium 08-7 after 18 to 24 hrs by NCCLS M100-S11 two fold serial dilution method. The format is functional.
Data set [21] deals with Escherichia coli. The experiment in a line: Antibacterial activity against Escherichia coli 08-21 after 18 to 24 hrs by NCCLS M100-S11 two fold serial dilution method. The format is functional.
In data set [22] the test system is Pseudomonas aeruginosa. The experiment in a line: Antibacterial activity against Pseudomonas aeruginosa 09-33 after 18 to 24 hrs by NCCLS M100-S11 two fold serial dilution method. The format is functional.

In brackets after ≈: the same amount, converted by molar mass.

For the compound `COc1c(N2CCN(CC/C(C)=N/O)C(C)C2)c(F)cc2c(=O)c(C(=O)O)cn(C3CC3)c12` (stereo not drawn), the MIC against Enterococcus faecalis [1] was > 128 mg/L; against Enterococcus faecalis [3] it was > 128 mg/L; in data set [4] it was 0.25 mg/L (≈ 0.543 µM); with Escherichia coli [5] it was 64 mg/L (≈ 139 µM); against Klebsiella pneumoniae [6] it was 8 mg/L (≈ 17.4 µM); in [7], 0.25 mg/L (≈ 0.543 µM). For the same compound, the MIC came out at 8 mg/L (≈ 17.4 µM) against Pseudomonas aeruginosa [8]; 0.25 mg/L (≈ 0.543 µM) in data set [9]; 32 mg/L (≈ 69.5 µM) in the data set on Staphylococcus aureus [10]; 64 mg/L (≈ 139 µM) with Klebsiella pneumoniae [11]; 32 mg/L (≈ 69.5 µM) in the data set on Staphylococcus aureus [12]; 2 mg/L (≈ 4.34 µM) against Staphylococcus aureus [13]. In addition, the MIC in the data set on Streptococcus pneumoniae [14] turned out to be 4 mg/L (≈ 8.69 µM); against Streptococcus pneumoniae [15], 32 mg/L (≈ 69.5 µM); against Pseudomonas aeruginosa [16], 4 mg/L (≈ 8.69 µM); against Enterococcus faecium [17] it was 64 mg/L (≈ 139 µM); in the data set on Pseudomonas aeruginosa [18], 8 mg/L (≈ 17.4 µM); against Escherichia coli [19], 16 mg/L (≈ 34.7 µM). Besides, the MIC was 64 mg/L (≈ 139 µM) with Enterococcus faecium [20], 64 mg/L (≈ 139 µM) against Escherichia coli [21] and > 128 mg/L in the data set with Pseudomonas aeruginosa [22]. In addition, in [2], the CC50 at 72 h came to 44.2 mg/L (≈ 96 µM).
Take `CO/N=C(\C)CCN1CCN(c2c(F)cc3c(=O)c(C(=O)O)cn(C4CC4)c3c2OC)CC1C` (stereo not drawn): the MIC in the data set on Enterococcus faecalis [1] is > 128 mg/L; in the data set on Enterococcus faecalis [3], > 128 mg/L; in data set [4], 2 mg/L (≈ 4.21 µM); in the data set on Escherichia coli [5] it was > 128 mg/L; in the data set on Klebsiella pneumoniae [6] it was > 128 mg/L; in data set [7], 0.5 mg/L (≈ 1.05 µM). Moreover, the MIC in the data set on Pseudomonas aeruginosa [8] was 128 mg/L (≈ 270 µM); in data set [9], 1 mg/L (≈ 2.11 µM); in the data set with Staphylococcus aureus [10], > 128 mg/L; against Klebsiella pneumoniae [11], > 128 mg/L; against Staphylococcus aureus [12], 2 mg/L (≈ 4.21 µM); with Staphylococcus aureus [13], 0.5 mg/L (≈ 1.05 µM). The MIC in the data set on Streptococcus pneumoniae [14] was > 128 mg/L; with Streptococcus pneumoniae [15], > 128 mg/L; against Pseudomonas aeruginosa [16], 128 mg/L (≈ 270 µM); in the data set on Enterococcus faecium [17], > 128 mg/L; in the data set on Pseudomonas aeruginosa [18], > 128 mg/L; against Escherichia coli [19], 128 mg/L (≈ 270 µM). For the same compound, the MIC against Enterococcus faecium [20], against Escherichia coli [21] and against Pseudomonas aeruginosa [22] was > 128 mg/L in each case. The midpoint of cytotoxicity in data set [2], the CC50 at 72 h, lay at 157 mg/L (≈ 332 µM).
`CCO/N=C(\C)CCN1CCN(c2c(F)cc3c(=O)c(C(=O)O)cn(C4CC4)c3c2OC)CC1C` (stereo not drawn): the minimum inhibitory concentration (MIC) with Enterococcus faecalis [1] is > 128 mg/L; in the data set with Enterococcus faecalis [3], > 128 mg/L; in data set [4], 0.5 mg/L (≈ 1.02 µM); with Escherichia coli [5], > 128 mg/L; in the data set with Klebsiella pneumoniae [6] it was > 128 mg/L; in data set [7], 0.5 mg/L (≈ 1.02 µM). In addition, the MIC with Pseudomonas aeruginosa [8] was > 128 mg/L; in data set [9], 0.5 mg/L (≈ 1.02 µM); against Staphylococcus aureus [10] it was 16 mg/L (≈ 32.7 µM); against Klebsiella pneumoniae [11], 128 mg/L (≈ 262 µM); against Staphylococcus aureus [12], 128 mg/L (≈ 262 µM); with Staphylococcus aureus [13], 64 mg/L (≈ 131 µM). Also, the MIC against Streptococcus pneumoniae [14] is > 128 mg/L; in the data set with Streptococcus pneumoniae [15], 128 mg/L (≈ 262 µM); against Pseudomonas aeruginosa [16] it was 128 mg/L (≈ 262 µM); with Enterococcus faecium [17], > 128 mg/L; against Pseudomonas aeruginosa [18], > 128 mg/L; against Escherichia coli [19] it was > 128 mg/L. The minimal inhibitory concentration (MIC) against Enterococcus faecium [20], with Escherichia coli [21] and in the data set with Pseudomonas aeruginosa [22] was > 128 mg/L in each case. This compound also had a CC50 at 72 h in data set [2] of 88.4 mg/L (≈ 181 µM).
As for `COc1c(N2CCN(CC/C(C)=N/NC(N)=O)C(C)C2)c(F)cc2c(=O)c(C(=O)O)cn(C3CC3)c12` (stereo not drawn), the MIC with Enterococcus faecalis [1] was 8 mg/L (≈ 15.9 µM); with Enterococcus faecalis [3], 8 mg/L (≈ 15.9 µM); in data set [4], 1 mg/L (≈ 1.99 µM); against Escherichia coli [5], 4 mg/L (≈ 7.96 µM); against Klebsiella pneumoniae [6], 2 mg/L (≈ 3.98 µM); in data set [7], 0.25 mg/L (≈ 0.497 µM). For the same compound, the MIC is 4 mg/L (≈ 7.96 µM) in the data set with Pseudomonas aeruginosa [8]; 0.25 mg/L (≈ 0.497 µM) in data set [9]; 2 mg/L (≈ 3.98 µM) in the data set with Staphylococcus aureus [10]; 1 mg/L (≈ 1.99 µM) with Klebsiella pneumoniae [11]; 1 mg/L (≈ 1.99 µM) against Staphylococcus aureus [12]; 0.5 mg/L (≈ 0.995 µM) against Staphylococcus aureus [13]. For the same compound, the minimal inhibitory concentration (MIC) against Streptococcus pneumoniae [14] was 2 mg/L (≈ 3.98 µM); against Streptococcus pneumoniae [15], 8 mg/L (≈ 15.9 µM); against Pseudomonas aeruginosa [16], 0.25 mg/L (≈ 0.497 µM); against Enterococcus faecium [17] it was 8 mg/L (≈ 15.9 µM); with Pseudomonas aeruginosa [18] it was 2 mg/L (≈ 3.98 µM); with Escherichia coli [19], 2 mg/L (≈ 3.98 µM). Besides, the MIC was 8 mg/L (≈ 15.9 µM) in the data set on Enterococcus faecium [20], 8 mg/L (≈ 15.9 µM) in the data set with Escherichia coli [21] and 16 mg/L (≈ 31.8 µM) against Pseudomonas aeruginosa [22]. Further, in data set [2], the cytotoxic concentration (CC50) at 72 h is 31.2 mg/L (≈ 62.2 µM).
